In assay [1] the target is T1, Polyunsaturated fatty acid 5-lipoxygenase (Homo sapiens) (UniProt P09917).
T1 sequence (whole entry): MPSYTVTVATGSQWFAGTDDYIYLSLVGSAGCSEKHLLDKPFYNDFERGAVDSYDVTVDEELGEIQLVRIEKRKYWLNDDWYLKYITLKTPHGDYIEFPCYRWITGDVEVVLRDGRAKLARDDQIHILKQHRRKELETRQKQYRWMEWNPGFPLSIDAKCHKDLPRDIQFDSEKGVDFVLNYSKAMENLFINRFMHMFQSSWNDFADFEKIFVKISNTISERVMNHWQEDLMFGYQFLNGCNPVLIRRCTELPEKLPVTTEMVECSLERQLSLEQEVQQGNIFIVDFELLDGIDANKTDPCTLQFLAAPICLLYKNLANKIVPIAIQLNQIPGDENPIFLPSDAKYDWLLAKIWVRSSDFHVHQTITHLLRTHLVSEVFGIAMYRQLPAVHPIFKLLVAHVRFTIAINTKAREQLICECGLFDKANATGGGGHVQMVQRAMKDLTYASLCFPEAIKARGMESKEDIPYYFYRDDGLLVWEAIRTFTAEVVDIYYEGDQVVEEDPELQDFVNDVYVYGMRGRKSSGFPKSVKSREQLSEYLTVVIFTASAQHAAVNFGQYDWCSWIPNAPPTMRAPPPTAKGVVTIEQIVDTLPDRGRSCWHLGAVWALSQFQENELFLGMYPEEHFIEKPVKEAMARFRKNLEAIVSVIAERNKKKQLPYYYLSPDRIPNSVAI
The experiment in a line: Inhibitory activity against lipoxygenase (LO) at 10 uM concentration. In a few lines:
(§1)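 Human peripheral blood leukocytes (5 × 10^6/0.5 mL) in pH 7.2 phosphate buffer with 0.6 mM Ca2+ and 1.0 mM Mg2+ incubated with compound for 15 min at 37 °C with shaking. 5-HETE band area measured as % of total radioactivity. Inhibition = (1 − cmd/cntl) × 100; single determination in duplicate; ANOVA, p<0.05.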

The target of assay [2] is T1, Polyunsaturated fatty acid 5-lipoxygenase (Homo sapiens). Kind of assay: Inhibitory activity against lipoxygenase (LO) at 1 uM concentration. The method, boiled down:
as §1

For the next assay, the target named is Cyclooxygenase (Homo sapiens, UniProt P35354+P23219). The experiment in a line: Inhibitory activity against Prostaglandin G/H synthase from human platelets was determined.
The subject of assay [3] is Rattus norvegicus. The experiment in a line: Inhibitory activity against developing adjuvant-induced arthritis (Dev AA) in rat at 50 mg/kg concentration. In kind it is functional.
The subject of assay [4] is Rattus norvegicus. The experiment in a line: Inhibitory activity against developing adjuvant-induced arthritis (Dev AA) in rat at 5 mg/kg concentration; decrease in paw volume statistically significant compared to control. It counts as functional.
The species named for assay [5] is Rattus norvegicus. Kind of assay: Effective dose of compound to inhibit established adjuvant arthritis (EstAA) in rat. In kind it is functional. The method, boiled down:
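Arthritis induced in male Lewis rats with Mycobacterium butyricum adjuvant in the right hind footpad. Rats with arthritis established by day 14 after injection were selected, then dosed orally for 14 days. Noninjected paw volume measured by mercury displacement. % inhibition versus untreated arthritic controls.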

For assay [6], the species on record is Rattus norvegicus. The experiment in a line: Effective dose of compound to inhibit acetic acid induced writhing in rat was determined. In kind it is functional. On the technique in general: Writhing tests count abdominal constrictions after an irritant is injected.
Assay [7] is filed under the species Rattus norvegicus. The experiment in a line: Effective dose of compound to inhibit adjuvant-induced arthritis (Dev AA) in rat. In kind it is functional.
Assay [8] relates to Rattus norvegicus. The experiment in a line: Effective dose of compound to inhibit carrageenan induced paw edema in rat was determined. It counts as functional. The method, boiled down: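 Male CD rats (150 ± 10 g), 10 per group. Compound or vehicle (1% acacia in water) given orally 1 h before subplantar injection of 0.1 mL 1% carrageenan in saline into the right hind paw. Paw volume measured by mercury displacement before dosing and 3 h after carrageenan; the difference is the edema volume.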
(In general: Carrageenan injected into the paw causes an acute inflammation.)

The species named for assay [9] is Rattus norvegicus. Kind of assay: Dose of compound to produce a 50% ulcerogenic response in rats was determined. In kind it is functional. In a few lines: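 Ulcerogenic dose: value taken as the dose giving 50% response on a graded scale, 0% = no ulcers or redness in stomach or intestines, 100% = major lesions in both stomach and intestines. Method follows a cited procedure.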

The results in this text go back to ChEMBL document CHEMBL1124310, “Antiinflammatory 2,6-di-tert-butyl-4-(2-arylethenyl)phenols” (J Med Chem, 1989).

Regarding `CC(C)(C)c1cc(/C=C/c2cccs2)cc(C(C)(C)C)c1O`, the inhibition in assay [1] is 88%; in assay [2], 25%. Also, the IC50 at Cyclooxygenase is 63 nM. In the assay on Rattus norvegicus [3], the inhibition in vivo at 50 mg/kg is 77%. Further, in the assay on Rattus norvegicus [4], the inhibition in vivo at 5 mg/kg was determined as 57%.

`CC(C)(C)c1cc(/C=C/c2cccnc2)cc(C(C)(C)C)c1O`: the inhibition in assay [1] was determined as 84%; in assay [2] it was 26%. Besides, the ED50 in the assay filed under Rattus norvegicus [5] amounted to 4 mg/kg; in the assay filed under Rattus norvegicus [6] it was 3.9 mg/kg; in the assay listed under Rattus norvegicus [7], 2.1 mg/kg; with Rattus norvegicus [8] it was 16.5 mg/kg. For the same compound, in the assay with Rattus norvegicus [3], the inhibition in vivo at 50 mg/kg was 82%. In addition, the UD50 in the assay listed under Rattus norvegicus [9] came out at 202 mg/kg. For the same compound, the inhibition in vivo at 5 mg/kg with Rattus norvegicus [4] turned out to be 56%.

For orientation: inhibition means the percentage by which the read-out fell short of the control. For orientation: IC50 means the midpoint of a concentration-inhibition curve. The low end stands for inhibition by little substance, the high end for a need for much substance. The inhibition in vivo is the percentage by which the read-out fell short of the control. By ED50 is commonly meant the dose at which the effect has come halfway, by size or by number of responders.
